According to ChEMBL document CHEMBL3286200, “Design and green synthesis of 2-(diarylalkyl)aminobenzothiazole derivatives and their dual activities as angiotensin converting enzyme inhibitors and calcium channel blockers” (Eur J Med Chem, 2014):
Calls of active or inactive are those of the source. The calls are words filed in the database; no cut-off is given here.

Target: T1, Angiotensin-converting enzyme (Oryctolagus cuniculus) (UniProt P12822)
T1 sequence (whole entry): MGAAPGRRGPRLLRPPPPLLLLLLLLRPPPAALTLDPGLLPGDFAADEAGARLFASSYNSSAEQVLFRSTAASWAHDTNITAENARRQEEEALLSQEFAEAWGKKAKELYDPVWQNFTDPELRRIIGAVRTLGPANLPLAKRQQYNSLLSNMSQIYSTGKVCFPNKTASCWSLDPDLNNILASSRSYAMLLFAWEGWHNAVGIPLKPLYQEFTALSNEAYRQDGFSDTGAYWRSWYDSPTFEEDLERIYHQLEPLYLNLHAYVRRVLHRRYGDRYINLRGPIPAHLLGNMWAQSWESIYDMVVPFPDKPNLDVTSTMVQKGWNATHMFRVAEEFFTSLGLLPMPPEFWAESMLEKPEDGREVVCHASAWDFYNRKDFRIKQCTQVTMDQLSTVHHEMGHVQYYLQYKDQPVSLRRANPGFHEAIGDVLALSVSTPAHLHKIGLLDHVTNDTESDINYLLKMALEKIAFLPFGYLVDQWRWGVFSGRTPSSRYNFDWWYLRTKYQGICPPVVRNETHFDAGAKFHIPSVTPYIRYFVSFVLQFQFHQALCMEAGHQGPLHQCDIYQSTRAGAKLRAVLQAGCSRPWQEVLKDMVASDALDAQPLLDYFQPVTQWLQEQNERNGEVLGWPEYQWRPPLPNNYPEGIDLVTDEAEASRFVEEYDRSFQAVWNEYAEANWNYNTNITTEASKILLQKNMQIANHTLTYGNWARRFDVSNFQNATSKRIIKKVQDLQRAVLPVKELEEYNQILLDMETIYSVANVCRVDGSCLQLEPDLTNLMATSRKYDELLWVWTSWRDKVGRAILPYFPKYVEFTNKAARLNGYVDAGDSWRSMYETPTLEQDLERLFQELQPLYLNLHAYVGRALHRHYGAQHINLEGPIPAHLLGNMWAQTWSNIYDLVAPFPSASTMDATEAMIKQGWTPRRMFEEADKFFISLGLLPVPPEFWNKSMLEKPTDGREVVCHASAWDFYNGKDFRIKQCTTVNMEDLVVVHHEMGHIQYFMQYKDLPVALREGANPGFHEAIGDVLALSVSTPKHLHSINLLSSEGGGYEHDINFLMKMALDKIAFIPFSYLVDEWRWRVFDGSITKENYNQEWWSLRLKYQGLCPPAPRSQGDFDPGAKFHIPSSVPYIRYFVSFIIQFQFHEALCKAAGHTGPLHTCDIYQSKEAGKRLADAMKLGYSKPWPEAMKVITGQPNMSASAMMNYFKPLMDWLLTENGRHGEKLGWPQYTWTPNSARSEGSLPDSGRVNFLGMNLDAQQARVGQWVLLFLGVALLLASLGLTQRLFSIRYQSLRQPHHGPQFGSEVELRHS
Test: Inhibition of rabbit lung ACE assessed as inhibition of hippuryl-histidyl-leucine substrate hydrolysis at 1 uM pretreated for 10 mins followed by addition of 5 mM HHL substrate for 30 mins measured as hippuric acid release
How it was run: (§1)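 Reaction started with […] of 5 mM HHL; released hippuric acid read as yellow colour at 410 nm. Inhibition% = 100 − (T/C)×100; IC50 from percentage-inhibition versus concentration curves.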
For `COc1ccc(C(Nc2nc3ccccc3s2)c2c(O)ccc3ccccc23)cc1` (stereo not given), the inhibition was 61.8%. For `COc1ccc(C(Nc2nc3c(Cl)cccc3s2)c2c(O)ccc3ccccc23)cc1` (stereo not given), the inhibition was 80.1%.

Target: T2, Angiotensin-converting enzyme (Oryctolagus cuniculus, UniProt P12822)
T2 sequence (P12822 whole entry): T1 sequence (whole entry)
Test: Inhibition of rabbit lung ACE assessed as inhibition of hippuryl-histidyl-leucine substrate hydrolysis pretreated for 10 mins followed by addition of 5 mM HHL substrate for 30 mins measured as hippuric acid release
How it was run: as §1
In the case of `O=C(/C=C/c1ccc(O)c(O)c1)c1ccc(O)cc1O` [BUTEIN], the IC50 is reported as 730000 nM. Molecule `COc1ccc(C(Nc2nc3ccccc3s2)c2c(O)ccc3ccccc23)cc1` (stereo not given) has an IC50 of 837 nM. For `COc1ccc(C(Nc2nc3c(Cl)cccc3s2)c2c(O)ccc3ccccc23)cc1` (stereo not given), the IC50 was 607 nM.

Organism: Rattus norvegicus
Test: Inhibition of voltage-dependent calcium channel in Sprague-Dawley rat thoracic aorta assessed as inhibition of CaCl2-induced contraction at […] by isometric force transducer
Assay type: tissue-based
How it was run: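 Isolated rat aortic rings hung on steel hooks in a water-jacketed organ bath of oxygenated KHB at 37 °C. Resting tension 1 g, equilibration about 30 min. Rings precontracted with […], with buffer changed every 15 min. Tissue preincubated with test agent, then cumulative calcium concentration–response curve (10^-3 to 10^-1 M) recorded as isometric tension.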
In the case of `COC(=O)C1=C(C)NC(C)=C(C(=O)OC)C1c1ccccc1[N+](=O)[O-]`, the inhibition is reported as “Active”.

Test system: not listed separately
Test: (§2) Inhibition of voltage-dependent calcium channel in Sprague-Dawley rat thoracic aorta assessed as inhibition of CaCl2-induced contraction by isometric force transducer
Assay type: tissue-based
How it was run: (§3)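 Rat aortic rings held at 37 °C in 25 mL oxygenated KHB in an organ bath, under 1 g resting tension, equilibrated about 30 min. Isometric tension recorded by force transducer. Initial contraction with phenylephrine 1 mM, buffer changed every 15 min. After preincubation with test agent, a cumulative calcium concentration-response curve (10^-3 to 10^-1 M) was recorded.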
`COc1ccc(C(Nc2nc3ccccc3s2)c2c(O)ccc3ccccc23)cc1` (stereo not given) showed an IC50 of 3000 nM. For `COc1ccc(C(Nc2nc3c(Cl)cccc3s2)c2c(O)ccc3ccccc23)cc1` (stereo not given), the IC50 was 50000 nM.

Organism: Rattus norvegicus
Test: as §2
Assay type: tissue-based
How it was run: as §3
In the case of `Oc1ccc2ccccc2c1C(Nc1nc2ccccc2s1)c1cc(F)ccc1Br` (stereo not given), the inhibition is reported as “Dose-dependent effect”. For `Oc1ccc2ccccc2c1C(Nc1nc2ccccc2s1)c1cccc(Br)c1` (stereo not given), the inhibition was “Dose-dependent effect”. With `CN(C)c1ccc(C(Nc2nc3ccccc3s2)c2c(O)ccc3ccccc23)cc1` (stereo not given) the inhibition was “Dose-dependent effect”. For `Oc1ccc2ccccc2c1C(Nc1nc2c(Cl)cccc2s1)c1cccc(Cl)c1` (stereo not given), the inhibition was “Dose-dependent effect”. In the case of `CC(C)c1ccc(C(Nc2nc3ccccc3s2)c2c(O)ccc3ccccc23)cc1` (stereo not given), the inhibition is reported as “Dose-dependent effect”. For `Oc1ccc2ccccc2c1C(Nc1nc2ccccc2s1)c1ccc(F)cc1` (stereo not given), the inhibition was “Dose-dependent effect”. With `Oc1ccc2ccccc2c1C(Nc1nc2ccccc2s1)c1ccc(Cl)c(Cl)c1` (stereo not given) the inhibition was “Dose-dependent effect”. With `Oc1ccc2ccccc2c1C(Nc1nc2ccc(Cl)cc2s1)c1ccc(Cl)c(Cl)c1` (stereo not given) the inhibition was “Dose-dependent effect”. In the case of `Oc1ccc2ccccc2c1C(Nc1nc2ccc(Cl)cc2s1)c1ccc(Br)cc1` (stereo not given), the inhibition is reported as “Dose-dependent effect”. For `Oc1ccc2ccccc2c1C(Nc1nc2ccccc2s1)c1cccc(Cl)c1` (stereo not given), the inhibition was “Dose-dependent effect”. For `Oc1ccc2ccccc2c1C(Nc1nc2ccc(Cl)cc2s1)c1ccccc1` (stereo not given), the inhibition was “Dose-dependent effect”. In the case of `N#Cc1ccc(C(Nc2nc3ccccc3s2)c2c(O)ccc3ccccc23)cc1` (stereo not given), the inhibition is reported as “Dose-dependent effect”. With `Oc1ccc2ccccc2c1C(Nc1nc2c(Cl)cccc2s1)c1cccc(Oc2ccccc2)c1` (stereo not given) the inhibition was “Dose-dependent effect”. With `Oc1ccc2ccccc2c1C(Nc1nc2ccccc2s1)c1cccc(Cl)c1Cl` (stereo not given) the inhibition was “Dose-dependent effect”. With `Oc1ccc2ccccc2c1C(Nc1nc2ccccc2s1)c1ccc(C(F)(F)F)cc1` (stereo not given) the inhibition was “Dose-dependent effect”. With `Oc1ccc2ccccc2c1C(Nc1nc2ccccc2s1)c1cccc(Oc2ccccc2)c1` (stereo not given) the inhibition was “Dose-dependent effect”. With `Oc1ccc2ccccc2c1C(Nc1nc2ccccc2s1)c1ccccc1Cl` (stereo not given) the inhibition was “Dose-dependent effect”. With `Oc1ccc2ccccc2c1C(Nc1nc2c(Cl)cccc2s1)c1ccc2ccccc2c1` (stereo not given) the inhibition was “Dose-dependent effect”. For `Oc1ccc2ccccc2c1C(Nc1nc2ccccc2s1)c1ccc(Cl)cc1` (stereo not given), the inhibition was “Dose-dependent effect”. With `COc1cc(C(Nc2nc3c(Cl)cccc3s2)c2c(O)ccc3ccccc23)cc(OC)c1OC` (stereo not given) the inhibition was “Dose-dependent effect”. In the case of `Cc1cccc2sc(NC(c3ccc(Cl)c(Cl)c3)c3c(O)ccc4ccccc34)nc12` (stereo not given), the inhibition is reported as “Dose-dependent effect”. For `COc1ccc(C(Nc2nc3ccccc3s2)c2c(O)ccc3ccccc23)cc1OC` (stereo not given), the inhibition was “Dose-dependent effect”. For `Oc1ccc2ccccc2c1C(Nc1nc2ccccc2s1)c1ccccc1` (stereo not given), the inhibition was “Dose-dependent effect”. For `COc1cc(C(Nc2nc3ccccc3s2)c2c(O)ccc3ccccc23)cc(OC)c1OC` (stereo not given), the inhibition was “Dose-dependent effect”. In the case of `Oc1ccc2ccccc2c1C(Nc1nc2c(Cl)cccc2s1)c1ccc(Br)cc1` (stereo not given), the inhibition is reported as “Dose-dependent effect”. In the case of `COc1ccc(C(Nc2nc3ccccc3s2)c2c(O)ccc3ccccc23)cc1` (stereo not given), the inhibition is reported as “Dose-dependent effect”. For `Cc1ccc(C(Nc2nc3c(Cl)cccc3s2)c2c(O)ccc3ccccc23)cc1` (stereo not given), the inhibition was “Dose-dependent effect”. For `COc1ccc(C(Nc2nc3ccccc3s2)c2c(O)ccc3ccccc23)c(OC)c1` (stereo not given), the inhibition was “Dose-dependent effect”. In the case of `Oc1ccc2ccccc2c1C(Nc1nc2c(Cl)cccc2s1)c1ccc(Cl)cc1Cl` (stereo not given), the inhibition is reported as “Dose-dependent effect”. For `Oc1ccc2ccccc2c1C(Nc1nc2c(Cl)cccc2s1)c1ccccc1` (stereo not given), the inhibition was “Dose-dependent effect”. For `Oc1ccc2ccccc2c1C(Nc1nc2ccccc2s1)c1ccc(Br)cc1` (stereo not given), the inhibition was “Dose-dependent effect”. In the case of `Oc1ccc2ccccc2c1C(Nc1nc2ccccc2s1)c1ccc2ccccc2c1` (stereo not given), the inhibition is reported as “Dose-dependent effect”. In the case of `COc1ccc(C(Nc2nc3c(Cl)cccc3s2)c2c(O)ccc3ccccc23)cc1` (stereo not given), the inhibition is reported as “Dose-dependent effect”. In the case of `Oc1ccc2ccccc2c1C(Nc1nc2c(Cl)cccc2s1)c1ccc(Cl)c(Cl)c1` (stereo not given), the inhibition is reported as “Dose-dependent effect”. With `Oc1ccc2ccccc2c1C(Nc1nc2ccccc2s1)c1ccc(Cl)cc1Cl` (stereo not given) the inhibition was “Dose-dependent effect”. In the case of `CN(C)c1ccc(C(Nc2nc3c(Cl)cccc3s2)c2c(O)ccc3ccccc23)cc1` (stereo not given), the inhibition is reported as “Dose-dependent effect”. With `CC(c1ccccc1)C(Nc1nc2ccccc2s1)c1c(O)ccc2ccccc12` (stereo not given) the inhibition was “Dose-dependent effect”. In the case of `Oc1ccc2ccccc2c1C(Nc1nc2c(Cl)cccc2s1)c1ccc(F)cc1` (stereo not given), the inhibition is reported as “Dose-dependent effect”. For `Cc1ccc(C(Nc2nc3ccccc3s2)c2c(O)ccc3ccccc23)cc1` (stereo not given), the inhibition was “Dose-dependent effect”. In the case of `Oc1ccc2ccccc2c1C(Nc1nc2ccccc2s1)c1cccc(F)c1` (stereo not given), the inhibition is reported as “Dose-dependent effect”. In the case of `Oc1ccc2ccccc2c1C(Nc1nc2ccccc2s1)c1ccc(F)c(F)c1` (stereo not given), the inhibition is reported as “Dose-dependent effect”. For `Cc1ccc(C(Nc2nc3ccc(Cl)cc3s2)c2c(O)ccc3ccccc23)cc1` (stereo not given), the inhibition was “Dose-dependent effect”.
